Data as given in ChEMBL document CHEMBL5724801, “EUbOPEN Chemogenomics Library - Multiplex” (2024).
Several values for one entry are separate records, joined by “and”; a condition that tells them apart may be missing. Equal values may be shown once.

System: HEK-293T
Test: Multiplex assay against HEK293T
Format: toxicity, cell-based
Details: human
Summary of the method: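 Live cells carried four stains from seeding: Hoechst33342, BioTracker Green Microtubule Cytoskeleton Dye, MitoTracker Red and Annexin V Alexa Fluor 680. They were imaged on a CQ1 microscope at 37°C and 5% CO2 after compound addition. Using CellPathfinder machine-learning gating, cells were split into Hoechst high-intensity objects or normal cells, normal cells into healthy, pyknosed or fragmented nuclei, and pyknosed cells into mitotic or apoptotic; tubulin, mitochondrial-mass and membrane-permeability phenotypes are per cents of healthy-nucleus cells.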

[1] = 12 h, 1 µM, compound concentration 1 uM
[2] = 12 h, 10 µM, compound concentration 10 uM
[3] = 24 h, 1 µM, compound concentration 1 uM
[4] = 24 h, 10 µM, compound concentration 10 uM
[5] = 48 h, 1 µM, compound concentration 1 uM
[6] = 48 h, 10 µM, compound concentration 10 uM

## CCCCCCNC(=O)Nc1ccc(S(=O)(=O)Nc2ccc(CCNC[C@H](O)COc3ccc(O)cc3)cc2)cc1 [L-755507]
[1]
  Population Apoptotic (%): 35% and 31%
  Population Fragmented Nuclei (%): 8% and 6%
  Population Healthy Nuclei (%): 84% and 83%
  Population Hoechst High Intensity Objects (%): 7%
  Population Membrane Permeable-Phenotype (%): 0%
  Population Mitochondria Different-Phenotype (%): 39% and 64%
  Population Mitotic Cells (%): 64% and 68%
  Population Normal (%): 92%
  Population Pyknosed Nuclei (%): 7% and 10%
  Population Tubulin-Different-Phenotype (%): 28% and 32%
  Total Cell Count: 494 and 403
[2]
  Population Apoptotic (%): 58% and 71%
  Population Fragmented Nuclei (%): 10% and 8%
  Population Healthy Nuclei (%): 74% and 79%
  Population Hoechst High Intensity Objects (%): 17% and 7%
  Population Membrane Permeable-Phenotype (%): 0%
  Population Mitochondria Different-Phenotype (%): 69% and 87%
  Population Mitotic Cells (%): 41% and 28%
  Population Normal (%): 82% and 92%
  Population Pyknosed Nuclei (%): 14% and 11%
  Population Tubulin-Different-Phenotype (%): 68% and 61%
  Total Cell Count: 384 and 341
[3]
  Population Apoptotic (%): 19% and 30%
  Population Fragmented Nuclei (%): 9% and 11%
  Population Healthy Nuclei (%): 80%
  Population Hoechst High Intensity Objects (%): 5% and 4%
  Population Membrane Permeable-Phenotype (%): 0%
  Population Mitochondria Different-Phenotype (%): 20% and 42%
  Population Mitotic Cells (%): 80% and 70%
  Population Normal (%): 94% and 95%
  Population Pyknosed Nuclei (%): 9% and 7%
  Population Tubulin-Different-Phenotype (%): 20% and 22%
  Total Cell Count: 634 and 547
[4]
  Population Apoptotic (%): 26% and 48%
  Population Fragmented Nuclei (%): 8% and 7%
  Population Healthy Nuclei (%): 80% and 83%
  Population Hoechst High Intensity Objects (%): 14% and 9%
  Population Membrane Permeable-Phenotype (%): 0%
  Population Mitochondria Different-Phenotype (%): 59% and 68%
  Population Mitotic Cells (%): 73% and 51%
  Population Normal (%): 85% and 90%
  Population Pyknosed Nuclei (%): 11% and 9%
  Population Tubulin-Different-Phenotype (%): 42% and 51%
  Total Cell Count: 461 and 402
[5]
  Population Apoptotic (%): 10% and 15%
  Population Fragmented Nuclei (%): 12% and 13%
  Population Healthy Nuclei (%): 81% and 80%
  Population Hoechst High Intensity Objects (%): 3% and 5%
  Population Membrane Permeable-Phenotype (%): 2%
  Population Mitochondria Different-Phenotype (%): 16% and 24%
  Population Mitotic Cells (%): 89% and 84%
  Population Normal (%): 96% and 94%
  Population Pyknosed Nuclei (%): 6%
  Population Tubulin-Different-Phenotype (%): 15% and 20%
  Total Cell Count: 1052 and 775
[6]
  Population Apoptotic (%): 46% and 65%
  Population Fragmented Nuclei (%): 15% and 13%
  Population Healthy Nuclei (%): 75% and 80%
  Population Hoechst High Intensity Objects (%): 11% and 8%
  Population Membrane Permeable-Phenotype (%): 1% and 0%
  Population Mitochondria Different-Phenotype (%): 36% and 47%
  Population Mitotic Cells (%): 53% and 34%
  Population Normal (%): 88% and 91%
  Population Pyknosed Nuclei (%): 9% and 5%
  Population Tubulin-Different-Phenotype (%): 32% and 39%
  Total Cell Count: 598 and 596

## CN1CCN2c3ncccc3Cc3ccccc3C2C1 (configuration not stated) [MIRTAZAPINE]
[1]
  Population Apoptotic (%): 58% and 51%
  Population Fragmented Nuclei (%): 4% and 3%
  Population Healthy Nuclei (%): 88% and 79%
  Population Hoechst High Intensity Objects (%): 5% and 7%
  Population Membrane Permeable-Phenotype (%): 0%
  Population Mitochondria Different-Phenotype (%): 41% and 68%
  Population Mitotic Cells (%): 41% and 48%
  Population Normal (%): 94% and 92%
  Population Pyknosed Nuclei (%): 7% and 17%
  Population Tubulin-Different-Phenotype (%): 22% and 21%
  Total Cell Count: 402 and 329
[2]
  Population Apoptotic (%): 45% and 47%
  Population Fragmented Nuclei (%): 9% and 5%
  Population Healthy Nuclei (%): 75% and 79%
  Population Hoechst High Intensity Objects (%): 6%
  Population Membrane Permeable-Phenotype (%): 0% and 1%
  Population Mitochondria Different-Phenotype (%): 49% and 64%
  Population Mitotic Cells (%): 54% and 52%
  Population Normal (%): 93%
  Population Pyknosed Nuclei (%): 15%
  Population Tubulin-Different-Phenotype (%): 43% and 36%
  Total Cell Count: 228 and 240
[3]
  Population Apoptotic (%): 33% and 42%
  Population Fragmented Nuclei (%): 9% and 6%
  Population Healthy Nuclei (%): 80% and 79%
  Population Hoechst High Intensity Objects (%): 3% and 6%
  Population Membrane Permeable-Phenotype (%): 0%
  Population Mitochondria Different-Phenotype (%): 35% and 47%
  Population Mitotic Cells (%): 66% and 57%
  Population Normal (%): 97% and 93%
  Population Pyknosed Nuclei (%): 10% and 14%
  Population Tubulin-Different-Phenotype (%): 18% and 17%
  Total Cell Count: 601 and 373
[4]
  Population Apoptotic (%): 44% and 32%
  Population Fragmented Nuclei (%): 9% and 5%
  Population Healthy Nuclei (%): 78% and 80%
  Population Hoechst High Intensity Objects (%): 3% and 5%
  Population Membrane Permeable-Phenotype (%): 0%
  Population Mitochondria Different-Phenotype (%): 40% and 44%
  Population Mitotic Cells (%): 55% and 67%
  Population Normal (%): 96% and 94%
  Population Pyknosed Nuclei (%): 12% and 13%
  Population Tubulin-Different-Phenotype (%): 28% and 18%
  Total Cell Count: 274 and 314
[5]
  Population Apoptotic (%): 23% and 44%
  Population Fragmented Nuclei (%): 11% and 13%
  Population Healthy Nuclei (%): 82% and 80%
  Population Hoechst High Intensity Objects (%): 2% and 3%
  Population Membrane Permeable-Phenotype (%): 1% and 0%
  Population Mitochondria Different-Phenotype (%): 19% and 21%
  Population Mitotic Cells (%): 76% and 55%
  Population Normal (%): 97% and 96%
  Population Pyknosed Nuclei (%): 6%
  Population Tubulin-Different-Phenotype (%): 13% and 9%
  Total Cell Count: 885 and 562
[6]
  Population Apoptotic (%): 31% and 30%
  Population Fragmented Nuclei (%): 14% and 11%
  Population Healthy Nuclei (%): 74% and 81%
  Population Hoechst High Intensity Objects (%): 2% and 3%
  Population Membrane Permeable-Phenotype (%): 0%
  Population Mitochondria Different-Phenotype (%): 36% and 30%
  Population Mitotic Cells (%): 68% and 69%
  Population Normal (%): 97% and 96%
  Population Pyknosed Nuclei (%): 10% and 7%
  Population Tubulin-Different-Phenotype (%): 20% and 12%
  Total Cell Count: 390 and 521
